Experimental data: ChEMBL document CHEMBL1144477, “Design, synthesis and cytotoxic properties of novel 1-[4-(2-alkylaminoethoxy)phenylcarbonyl]-3,5-bis(arylidene)-4-piperidones and related compounds” (Eur J Med Chem, 2007)

Key:
Assay type in all cases: cell-based
HCT-15 = assay: Cytotoxicity against human HCT15 cells
HCT-116 = assay: Cytotoxicity against human HCT116 cells
KM12 = assay: Cytotoxicity against human KM12 cells
SW-620 = assay: Cytotoxicity against human SW620 cells
HCC 2998 = assay: Cytotoxicity against human HCC2998 cells
K562 = assay: Cytotoxicity against human K562 cells
[1] = Cytotoxicity against human RPMI8226 cells; settings: RPMI-8226
[2] = Cytotoxicity against human HL60 (TB) cells; settings: HL-60
SR = assay: Cytotoxicity against human SR cells
[3] = Cytotoxicity against human NCI49 cell lines
COLO 205 = assay: Cytotoxicity against human COLO205 cells
[4] = Cytotoxicity against human Molt4/C8 cells; settings: MOLT-4
In short: (§1)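 Human Molt 4/C8 and CEM T-lymphocytes and murine L1210 cells were each exposed to at least three compound concentrations at 37 °C for 48 h. Growth inhibition was then measured, and IC50 values were derived from it.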

CCRF-CEM = assay: Cytotoxicity against human CEM cells; in short: as §1
L1210 = assay: Cytotoxicity against […] mouse L1210 cells; in short: as §1

| Structure (SMILES) | IC50 (HCT-15) [nM] | IC50 (HCT-116) [nM] | IC50 (KM12) [nM] | IC50 (SW-620) [nM] | IC50 (HCC 2998) [nM] | IC50 (K562) [nM] | IC50 [1] [nM] | IC50 [2] [nM] | IC50 (SR) [nM] | IC50 [3] [nM] | IC50 (COLO 205) [nM] | IC50 [4] [nM] | IC50 (CCRF-CEM) [nM] | IC50 (L1210) [nM] |
| --- | --- | --- | --- | --- | --- | --- | --- | --- | --- | --- | --- | --- | --- | --- |
| O=C1/C(=C/c2ccccc2)CNC/C1=C\c1ccccc1 | 631 | 182 | 794 | 575 | 2000 | 490 | 275 | 363 | 209 | 1620 | 1550 | – | – | – |
| CC[N+](C)(CC)CCOc1ccc(C(=O)N2C/C(=C\c3ccc([N+](=O)[O-])cc3)C(=O)/C(=C/c3ccc([N+](=O)[O-])cc3)C2)cc1 | – | – | – | – | – | – | – | – | – | – | – | 40200 | 39300 | 65000 |
| CC[N+](C)(CC)CCOc1ccc(C(=O)N2C/C(=C\c3ccccc3)C(=O)/C(=C/c3ccccc3)C2)cc1 | > 50100 | > 50100 | 43700 | 30200 | 28200 | 43700 | 17400 | > 50100 | 38000 | > 41700 | 20400 | 124000 | 110000 | 160000 |
| CC[N+](C)(CC)CCOc1ccc(C(=O)N2C/C(=C\c3ccc(Cl)cc3)C(=O)/C(=C/c3ccc(Cl)cc3)C2)cc1 | – | – | – | – | – | – | – | – | – | – | – | 55800 | 71200 | 729000 |
| O=C1/C(=C/c2ccccc2)CN(C(=O)c2ccccc2)C/C1=C\c1ccccc1 | – | – | – | – | – | – | – | – | – | – | – | 1700 | 1640 | 12000 |
| CC[N+](C)(CC)CCOc1ccc(C(=O)N2C/C(=C\c3ccc(C)cc3)C(=O)/C(=C/c3ccc(C)cc3)C2)cc1 | 9330 | 14100 | 9330 | 10500 | 6170 | 1350 | 1260 | 11800 | 22900 | 7760 | 8910 | 12400 | 23700 | 18700 |
| COc1ccc(C(=O)N2C/C(=C\c3ccccc3)C(=O)/C(=C/c3ccccc3)C2)cc1 | – | – | – | – | – | – | – | – | – | – | – | 2390 | 5000 | 37800 |
| Cc1ccc(/C=C2\CN(C(=O)c3ccc(OCCN4CCOCC4)cc3)C/C(=C\c3ccc(C)cc3)C2=O)cc1 | 832 | 2450 | 1120 | 1020 | – | 275 | 115 | 1100 | 245 | < 708 | 1150 | 1720 | 1360 | 21800 |
| O=C1/C(=C/c2ccc(Cl)cc2)CN(C(=O)c2ccc(OCCN3CCCCC3)cc2)C/C1=C\c1ccc(Cl)cc1 | 49000 | 47900 | 19100 | 3550 | 1580 | 4370 | 759 | 20400 | 2290 | > 11500 | 15800 | 34000 | 9980 | 103000 |
| CN(C)CCOc1ccc(C(=O)N2C/C(=C\c3ccc(Cl)cc3)C(=O)/C(=C/c3ccc(Cl)cc3)C2)cc1 | 295 | 6030 | 1740 | 209 | 263 | 331 | 98 | 1410 | 126 | 1910 | 1700 | 1440 | 1090 | 7180 |
| CCN(CC)CCOc1ccc(C(=O)N2C/C(=C\c3ccccc3)C(=O)/C(=C/c3ccccc3)C2)cc1 | 1170 | < 10 | 1740 | 1350 | – | 43 | < 10 | – | – | < 1380 | 2630 | 1280 | 1650 | 8230 |
| O=C1/C(=C/c2ccc([N+](=O)[O-])cc2)CN(C(=O)c2ccc(OCCN3CCOCC3)cc2)C/C1=C\c1ccc([N+](=O)[O-])cc1 | – | – | – | – | – | – | – | – | – | – | – | 343 | 379 | 6340 |
| O=C1/C(=C/c2ccccc2)CN(C(=O)c2ccc(OCCN3CCOCC3)cc2)C/C1=C\c1ccccc1 | 1450 | 339 | 129 | 191 | – | 158 | 123 | 562 | – | > 2630 | 22900 | 8420 | 6840 | 222000 |
